Results taken from article PMC9199876 (Clinical and Translational Science, 2022).
Where two headings read alike, the source gives them in different places.

Key:
[1] = cited from earlier work
CYP2C8 [2] = conditions: in vitro; cited from earlier work
[3] = phase II, 51 patients with idiopathic or diabetic gastroparesis; cited from earlier work
OAT1 [4] = conditions: at a clinically relevant dose; cited from earlier work
CYP2C19 = conditions: in vitro, clinically relevant dose (0.06 μM); cited from earlier work
CYP3A = conditions: in vitro, clinically relevant dose (0.06 μM); cited from earlier work
MATE2-K [5] = conditions: in vitro; cited from earlier work
OATP1B1/1B3 [6] = conditions: at a clinically relevant dose; cited from earlier work
[7] = Safety and tolerability assessment; type: in vivo, humans (healthy adults); conditions: for Number of participants with TEAEs / TEAE: Abdominal pain, upper / TEAE: Cough / TEAE: Dermatitis contact / TEAE: Gastrointestinal disorders / TEAE: Headache / TEAE: Nasal congestion / TEAE: Nervous system disorders / TEAE: Respiratory, thoracic, and mediastinal disorders / TEAE: Sensory disturbance / TEAE: Sinus congestion / TEAE: Skin and subcutaneous tissue disorders / TEAE: Sneezing: n = 12
Summary of the method: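 Twelve healthy adults received a single oral 25 mg dose with and without i.v. rifampin 600 mg in crossover. TEAEs were monitored throughout. Vital signs and triplicate 12-lead ECGs were taken at screening (day −28 to −2), predose, and 1, 2, 4, 8 and 48 h post dose in each period. Serum chemistry, hematology and urinalysis were also run. Follow-up included a full physical exam, vital signs and ECG.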

[8] = ref data on file, cited from earlier work
CYP1A2 = conditions: in vitro, clinically relevant dose (0.06 μM); cited from earlier work
CYP3A4 = conditions: phase I DDI studies; cited from earlier work
[9] = preclinical; cited from earlier work
[10] = single and multiple doses, healthy men and women; cited from earlier work
OATP1B1/1B3 [11] = experiment: Clinical DDI: effect of single-dose i.v. rifampin; type: in vivo, humans (healthy adults); conditions: plasma trazpiroben; trazpiroben with rifampin relative to trazpiroben alone
Summary of the method: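 Healthy fasted adults (n = 12) in a two-way crossover: an oral 25 mg capsule of test compound alone, or given immediately after 600 mg rifampin i.v. over 30 min. Washout was ≥7 days. Plasma parent and metabolite were assayed by validated LC-MS/MS and analysed noncompartmentally. The ANOVA on log-transformed AUC∞ and Cmax gave the LSM difference (B – A), which was exponentiated to give GMRs with 90% CIs.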

OCT2 [12] = conditions: at a clinically relevant dose; cited from earlier work
bile salt export pump = conditions: at a clinically relevant dose; cited from earlier work
BCRP = conditions: at a clinically relevant dose; cited from earlier work
OCT2 [13] = conditions: in vitro; cited from earlier work
[14] = oral administration, dogs; cited from earlier work
CYP2C8 [15] = conditions: in vitro, clinically relevant dose (0.06 μM); cited from earlier work
[16] = oral administration, rats; cited from earlier work
p-glycoprotein (P-gp) = conditions: in vitro; cited from earlier work
OAT3 [17] = conditions: in vitro; cited from earlier work
CYP2B6 = conditions: in vitro, clinically relevant dose (0.06 μM); cited from earlier work
MATE1 = conditions: in vitro; cited from earlier work
OAT3 [18] = conditions: at a clinically relevant dose; cited from earlier work
CYP2D6 = conditions: in vitro, clinically relevant dose (0.06 μM); cited from earlier work
[19] = healthy Japanese individuals; cited from earlier work
OAT1 [20] = conditions: in vitro; cited from earlier work
CYP2C9 = conditions: in vitro, clinically relevant dose (0.06 μM); cited from earlier work
MATE2-K [21] = conditions: at a clinically relevant dose; cited from earlier work
[22] = trazpiroben 25 mg + rifampin 600 mg
[23] = fasted rats, oral radiolabeled trazpiroben, after 24 h

SMILES: O=C(O)c1cccc(CN2CN(C3CCCCC3)C3(CCN(CCCC(=O)c4ccccc4)CC3)C2=O)c1 [trazpiroben, Trazpiroben]
- accumulation index ([1]; 50 mg twice daily for 5 days): 1.9
- accumulation index ([1]; 100 mg twice daily for 5 days): 1.4
- time to maximum concentration [T max] ([1]; AT-01C study, healthy men and women): ~ 1.1 h
- mean half-life ([1]; AT-01C study): 4 h
- mean apparent oral clearance ([1]; across single-dose groups of 25–300 mg): 600 to 800 L/h
- share of metabolism via CYP2C8 (CYP2C8 [2]): 11.8%
- safety signals [3]: did not identify any safety signals
- inhibitor of OAT1 (OAT1 [4]): not an inhibitor
- inhibition of CYP2C19 (CYP2C19): does not inhibit
- inhibition of CYP3A (CYP3A): does not inhibit
- substrate of MATE2-K (MATE2-K [5]): not a substrate
- inhibitor of OATP1B1/1B3 (OATP1B1/1B3 [6]): not an inhibitor
- serum chemistry, hematology, urinalysis, vital signs, and ECG results ([7]; all participants, throughout the study): remained within normal limits
- AE relating to QT prolongation ([7]; current study): no clinically relevant AE relating to QT prolongation
- Number of participants with TEAEs ([7]; overall (both treatments)): 6 (50) n (%)
- TEAE: Abdominal pain, upper ([7]; overall (both treatments)): 1 (8) n (%)
- TEAE: Cough ([7]; overall (both treatments)): 1 (8) n (%)
- TEAE: Dermatitis contact ([7]; overall (both treatments)): 1 (8) n (%)
- TEAE: Gastrointestinal disorders ([7]; overall (both treatments)): 1 (8) n (%)
- TEAE: Headache ([7]; overall (both treatments)): 2 (17) n (%)
- TEAE: Nasal congestion ([7]; overall (both treatments)): 1 (8) n (%)
- TEAE: Nervous system disorders ([7]; overall (both treatments)): 3 (25) n (%)
- TEAE: Respiratory, thoracic, and mediastinal disorders ([7]; overall (both treatments)): 2 (17) n (%)
- TEAE: Sensory disturbance ([7]; overall (both treatments)): 1 (8) n (%)
- TEAE: Sinus congestion ([7]; overall (both treatments)): 1 (8) n (%)
- TEAE: Skin and subcutaneous tissue disorders ([7]; overall (both treatments)): 1 (8) n (%)
- TEAE: Sneezing ([7]; overall (both treatments)): 1 (8) n (%)
- tolerability ([7]; single agent or in combination with rifampin, healthy participants): well‐tolerated
- Number of participants with TEAEs [7, 22]: 2 (17) n (%)
- TEAE: Abdominal pain, upper [7, 22]: 0 (0) n (%)
- TEAE: Cough [7, 22]: 1 (8) n (%)
- TEAE: Dermatitis contact [7, 22]: 0 (0) n (%)
- TEAE: Gastrointestinal disorders [7, 22]: 0 (0) n (%)
- TEAE: Headache [7, 22]: 1 (8) n (%)
- TEAE: Nasal congestion [7, 22]: 1 (8) n (%)
- TEAE: Nervous system disorders [7, 22]: 1 (8) n (%)
- TEAE: Respiratory, thoracic, and mediastinal disorders [7, 22]: 1 (8) n (%)
- TEAE: Sensory disturbance [7, 22]: 0 (0) n (%)
- TEAE: Sinus congestion [7, 22]: 0 (0) n (%)
- TEAE: Skin and subcutaneous tissue disorders [7, 22]: 0 (0) n (%)
- TEAE: Sneezing [7, 22]: 0 (0) n (%)
- Number of participants with TEAEs ([7]; trazpiroben 25 mg alone): 6 (50) n (%)
- TEAE: Abdominal pain, upper ([7]; trazpiroben 25 mg alone): 1 (8) n (%)
- TEAE: Cough ([7]; trazpiroben 25 mg alone): 0 (0) n (%)
- TEAE: Dermatitis contact ([7]; trazpiroben 25 mg alone): 1 (8) n (%)
- TEAE: Gastrointestinal disorders ([7]; trazpiroben 25 mg alone): 1 (8) n (%)
- TEAE: Headache ([7]; trazpiroben 25 mg alone): 2 (17) n (%)
- TEAE: Nasal congestion ([7]; trazpiroben 25 mg alone): 0 (0) n (%)
- TEAE: Nervous system disorders ([7]; trazpiroben 25 mg alone): 3 (25) n (%)
- TEAE: Respiratory, thoracic, and mediastinal disorders ([7]; trazpiroben 25 mg alone): 1 (8) n (%)
- TEAE: Sensory disturbance ([7]; trazpiroben 25 mg alone): 1 (8) n (%)
- TEAE: Sinus congestion ([7]; trazpiroben 25 mg alone): 1 (8) n (%)
- TEAE: Skin and subcutaneous tissue disorders ([7]; trazpiroben 25 mg alone): 1 (8) n (%)
- TEAE: Sneezing ([7]; trazpiroben 25 mg alone): 1 (8) n (%)
- participants reporting contact dermatitis ([7]; trazpiroben alone): 8%
- participants reporting headache ([7]; trazpiroben alone): 17%
- participants reporting sensory disturbance ([7]; trazpiroben alone): 8%
- participants reporting sinus congestion ([7]; trazpiroben alone): 8%
- participants reporting upper abdominal pain ([7]; trazpiroben alone): 8%
- severity of TEAEs ([7]; whole study): mild
- number of TEAEs recorded ([7]; whole study, 12 participants): 10
- deaths, serious AEs, discontinuations due to an AE ([7]; whole study, trazpiroben alone and with rifampin): no deaths, serious AEs, or discontinuations due to an AE
- dosed radioactivity excreted in bile ([8]; bile duct cannulated rats): ~ 86%
- dosed radioactivity excreted in feces ([8]; bile duct cannulated rats): 11%
- dosed radioactivity excreted in urine ([8]; bile duct cannulated rats): 5%
- dosed radioactivity excreted in feces [8, 23]: ~ 94%
- dosed radioactivity excreted in urine [8, 23]: 6%
- inhibition of CYP1A2 (CYP1A2): does not inhibit
- sensitivity to CYP3A4 inhibition (CYP3A4): relatively insensitive
- accumulation after repeated doses [9]: minor accumulation
- increase of plasma concentrations with dose [9]: dose‐proportional manner
- tolerability [10]: well‐tolerated
- AUC∞ geometric mean ratio (90% CI) (OATP1B1/1B3 [11]): 5.16 (4.25–6.25) fold
- C max geometric mean ratio (90% CI) (OATP1B1/1B3 [11]): 6.24 (4.62–8.42) fold
- inhibitor of OCT2 (OCT2 [12]): not an inhibitor
- inhibitor of bile salt export pump (bile salt export pump): not an inhibitor
- inhibitor of BCRP (BCRP): not an inhibitor
- substrate of OCT2 (OCT2 [13]): not a substrate
- absolute bioavailability [14]: ~ 20%
- inhibition of CYP2C8 (CYP2C8 [15]): does not inhibit
- absolute bioavailability [16]: ~ 20%
- substrate of p-glycoprotein (P-gp) (p-glycoprotein (P-gp)): substrate
- substrate of OAT3 (OAT3 [17]): not a substrate
- inhibition of CYP2B6 (CYP2B6): does not inhibit
- substrate of MATE1 (MATE1): not a substrate
- inhibitor of OAT3 (OAT3 [18]): not an inhibitor
- inhibition of CYP2D6 (CYP2D6): does not inhibit
- tolerability [19]: well‐tolerated
- substrate of OAT1 (OAT1 [20]): not a substrate
- inhibition of CYP2C9 (CYP2C9): does not inhibit
- inhibitor of MATE2-K (MATE2-K [21]): not an inhibitor
